Laboratory results: ChEMBL document CHEMBL1137676, “Nitroimidazolyl-1,3,4-thiadiazole-based anti-leishmanial agents: synthesis and in vitro biological evaluation” (Eur J Med Chem, 2009)
Active and inactive are the calls of the source. The calls are words filed in the database; no cut-off is given here.

Assays:
[1] = Cytotoxicity against mouse peritoneal macrophages assessed as cell viability after 24 hrs by MTT assay; type: cell-based; set-up: concentration or dose not given beside the values; details: peritoneal macrophage cell
Method in brief: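 Mouse peritoneal macrophages were plated at 2 × 10⁵ cells/well. After adherence, the medium was replaced with compound-containing medium for 24 h at 37 °C, 5% CO₂, with medium-plus-DMSO controls. Viability was read by MTT colorimetric assay.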

[2] = system: Leishmania major; assay: Antileishmanial activity against promastigote form of Leishmania major MRHO/IR/75/ER after 24 hrs by MTT assay; type: functional, organism-based
Method in brief: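 Early-log promastigotes (2 × 10⁶/mL) were incubated with serial drug dilutions for 24 h at 25 °C in phenol red-free RPMI 1640 with 10% FBS, 2 mM glutamine and antibiotics, pH ~7.2. MTT at 0.5 mg/mL was added for 4 h at 37 °C, formazan was dissolved in DMSO and read at 492 nm. Controls received medium plus DMSO. IC₅₀ came from linear regression over ≥2 independent triplicate experiments, given as mean ± SD.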

[3] = system: Leishmania major; assay: Antileishmanial activity against amastigote form of Leishmania major MRHO/IR/75/ER in mouse peritoneal macrophages assessed as decrease in macrophage infectivity after 24 hrs; type: functional, organism-based
Method in brief: (§1)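 Mouse peritoneal macrophages were seeded on glass coverslips at 1 × 10⁶ per well, and non-adherent cells were washed off after 1 h. Stationary-phase promastigotes were added at 3 per macrophage for 2 h at 37 °C in CO₂, then unbound parasites were washed away. Cells got drug-containing medium for 24 h and were then methanol-fixed and Giemsa-stained, counting 60 cells per well. Infectivity index = % infected macrophages × mean amastigotes per infected cell. Two sets of experiments were run.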

[4] = system: Leishmania major; assay: Antileishmanial activity against amastigote form of Leishmania major MRHO/IR/75/ER in mouse peritoneal macrophages assessed as decrease in infectivity index after 24 hrs; type: functional, organism-based; method in brief: as §1
[5] = system: Leishmania major; assay: Antileishmanial activity against amastigote form of Leishmania major MRHO/IR/75/ER in mouse peritoneal macrophages assessed as decrease in number of amastigotes per macrophage after 24 hrs; type: functional, organism-based; method in brief: as §1
[6] = Leishmania major, MRHO/IR/75/ER, 24 h

Molecule	Activity [1]	IC50 [2]	IC50 [2, 6]	Activity [3]	Activity [4]	Activity [5]
MEGLUMINE ANTIMONATE	40%	82 µM				
Cn1c([N+](=O)[O-])cnc1-c1nnc(N2CCN(C(=O)c3cccc(Cl)c3)CC2)s1	Non-toxic		17.9 µM			
Cn1c([N+](=O)[O-])cnc1-c1nnc(N2CCN(C(=O)c3ccccc3Cl)CC2)s1	Non-toxic		20.3 µM			
Cn1c([N+](=O)[O-])cnc1-c1nnc(N2CCN(C(=O)c3ccc(Cl)s3)CC2)s1	Non-toxic		9.35 µM	Active	Active	Active
Cn1c([N+](=O)[O-])cnc1-c1nnc(N2CCN(C(=O)c3ccccc3)CC2)s1	Non-toxic		10.4 µM	Active	Active	Active
Cn1c([N+](=O)[O-])cnc1-c1nnc(N2CCN(C(=O)c3ccc(Br)s3)CC2)s1	Non-toxic		16 µM			
Cn1c([N+](=O)[O-])cnc1-c1nnc(N2CCN(C(=O)c3cccs3)CC2)s1	Non-toxic		25.6 µM			
Cn1c([N+](=O)[O-])cnc1-c1nnc(N2CCN(C(=O)c3ccc(Cl)cc3)CC2)s1	Non-toxic		42.9 µM			
